RGS4 act: potentiators or activators of RGS4; HEK293 M3R/inducible RGS4, carbachol calcium flux Fluo4; stronger effect = lower value; B-score at 10 µM; 310,000 compounds, 0.92% hits;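 active means B-score of the integrated calcium signal more than 4 SD below the library mean, with starting fluorescence not abnormally high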;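 further: negative B-score means reduced calcium response which marks RGS4 activation or potentiation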
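System: HEK293 FlpIn-TREx cells, stable M3R, doxycycline-inducible RGS4. Timing: overnight RGS4 induction, 30 min dye load 37 °C, 20 min compound RT. Also added: carbachol, ECmax concentration. Measured by: Fluo4 fluorescence kinetic imaging of calcium. Evaluation: integrated calcium ratio converted to B score.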
MrgX1 agonist: activates human MrgX1 receptor signaling; B-score at 10 µM; AID 588627; 310,000 compounds, 0.44% hits; Q96LB2; MrgX1-HEK293 cells, Fluo-4 calcium fluorescence, agonist mode; stronger effect = higher value;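 active means calcium response B-score plate-corrected fluorescence ratio at least 3 library SD, with starting fluorescence B-score inside 5 SD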
Target sequence (Q96LB2 whole entry, looked up): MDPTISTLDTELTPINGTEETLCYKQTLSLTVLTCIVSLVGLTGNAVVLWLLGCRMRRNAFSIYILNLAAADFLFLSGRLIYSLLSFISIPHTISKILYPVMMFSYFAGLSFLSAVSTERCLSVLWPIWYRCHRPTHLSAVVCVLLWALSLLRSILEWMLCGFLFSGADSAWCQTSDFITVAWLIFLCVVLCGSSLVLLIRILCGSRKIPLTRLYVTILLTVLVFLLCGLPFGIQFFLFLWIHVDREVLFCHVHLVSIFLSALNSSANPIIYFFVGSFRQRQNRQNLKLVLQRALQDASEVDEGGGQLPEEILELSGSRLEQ
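Material: MrgX1-expressing HEK293 cells; input: 15,000 cells per well; doses: test compound given as first of three sequential additions; schedule: overnight plating before 1 h dye loading; technique: Fluo-4 NW calcium-flux fluorescence, kinetic read; evaluation: baseline-normalised fluorescence change ratio, B-scored; control set: plate-wise positive and negative controls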
MrgX1 PAM: allosterically activates human MrgX1 receptor signaling; Q96LB2; MrgX1-HEK293, Fluo-4 calcium flux, FDSS; stronger effect = higher value; B-score at 10 µM; 310,000 compounds, 0.63% hits; AID 588675;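 active means plate-corrected calcium response at least 3 library SD above typical, normal starting fluorescence, not activating the receptor alone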;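 further: compound read alongside a low EC10 to EC30 dose of BAM8-22 agonist; peak minus trough fluorescence over baseline measured at the second addition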
MrgX1 antagonist: antagonists of human MrgX1 receptor. B-score at 10 µM. AID 588676. MRGX1-HEK293 calcium flux, Fluo-4, BAM8-22 antagonism; stronger effect = lower value. 310,000 compounds, 1.3% hits;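 active means calcium-response B-score plate-corrected more than 3 library SD below zero, starting fluorescence within 5 deviations, no agonist response on first addition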;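 further: peak minus trough fluorescence over baseline after final BAM8-22 challenge near maximal dose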
RGS4 inh: inhibitors of human RGS4; P49798; HEK293 M3R/RGS4 inducible, Fluo-4 calcium flux; stronger effect = higher value; triggered by carbachol at its EC20; 310,000 compounds, 0.45% hits; AID 463165; B-score at 10 µM;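 active means B-score, a plate-corrected calcium signal, over three deviations above library mean, with baseline fluorescence within five deviations of library mean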;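 further: RGS4 expression induced by doxycycline in cells with stable M3 receptor; B-score is computed from the integrated fluorescence ratio over baseline after carbachol; higher B-score means a larger calcium signal and so more RGS4 inhibition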
Target sequence (P49798 whole entry, looked up): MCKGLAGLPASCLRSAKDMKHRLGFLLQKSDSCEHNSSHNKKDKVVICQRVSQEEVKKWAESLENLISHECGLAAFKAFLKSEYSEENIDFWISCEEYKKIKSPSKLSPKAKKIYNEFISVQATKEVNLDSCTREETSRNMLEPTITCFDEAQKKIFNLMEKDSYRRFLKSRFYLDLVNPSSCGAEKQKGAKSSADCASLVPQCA
MrgX1 antag conf: human MrgX1 receptor antagonism, re-confirmation screen. shares compounds with MrgX1 antagonist. MrgX1-HEK293, BAM8-22 calcium flux, Fluo-4; stronger effect = lower value. remaining BAM8-22 calcium response % of control (stronger effect = lower value), % at 10 µM. 2,300 compounds, 19% hits;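 active means remaining agonist calcium response no higher than 100% minus 3 SD of agonist-only control wells, with starting fluorescence near control levels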;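 further: agonist BAM8-22 given at a near maximal EC90 to ECmax level; peak minus minimum fluorescence divided by baseline after agonist addition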
HEK293 Ca flux: activity in parental HEK293 cells lacking MrgX1 | AID 624111 | 4,000 compounds, 2% hits | Fluo-4 calcium fluorescence, FDSS | shares compounds with MrgX1 antagonist | fluorescence ratio F(max-min)/F0 at 10 µM;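 active means duplicate-averaged calcium fluorescence ratio at least three times the standard deviation of buffer wells, a nonspecific response in parental cells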
HEK293 Ca counter: activity in parental HEK293 cells without MrgX1 | parental HEK293 calcium flux, Fluo-4 fluorescence ratio; stronger effect = higher value | fluorescence ratio F(max-min)/F0 at 10 µM | shares compounds with MrgX1 antagonist | 4,000 compounds, 0.4% hits;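 active means calcium fluorescence ratio, averaged over duplicates, at least 3 SD of the buffer-well ratio, meaning a nonspecific response in receptor-free cells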;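 further: untransfected parental HEK293 lacking MrgX1 used as counterscreen for MrgX1 allosteric activators; fluorescence change taken during the second addition on a kinetic imager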
HEK293 Ca cntr2: activity in parental HEK293 cells lacking MrgX1 receptor. shares compounds with MrgX1 antagonist. 4,000 compounds, 8.7% hits. Fluo-4 calcium fluorescence (FDSS); stronger effect = higher value. AID 624115. fluorescence ratio F(max-min)/F0 at 10 µM;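 active means calcium fluorescence ratio at least three times the spread of buffer wells, meaning a non-specific response in parental cells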
Starred values were filed as active, the others as inactive; i = inactive; . = not tested or not shown. Shown are actives, neighbours in structure and some others; about 3.5% of the full set was active somewhere.

SMILES	RGS4 act	MrgX1 agonist	MrgX1 PAM	MrgX1 antagonist	RGS4 inh	MrgX1 antag conf	HEK293 Ca flux	HEK293 Ca counter	HEK293 Ca cntr2
COc1ccc(C(=O)c2cn[nH]c2-c2cc(C)ccc2O)cc1	i	i	i	-4.5*	i	i	i	i	i
CCOC(=O)/C(=N/Nc1ccccc1)Sc1nnc(CCc2ccccc2)n1-c1ccccc1	i	i	i	i	i	.	.	.	.
COc1ccc(Cl)cc1N(CC(=O)Nc1ccccc1C(=O)N1CCOCC1)S(C)(=O)=O	i	i	i	i	i	.	.	.	.
CC(C)c1ccc(C(CC(=O)O)NC(=O)c2cccs2)cc1 (stereo unspecified)	i	i	i	i	i	.	.	.	.
CS(=O)(=O)N(CC(=O)N1CCCC1)c1ccccc1Br	i	i	i	i	i	.	.	.	.
CCCNC(=O)N1CCC(C(=O)c2cccc(F)c2)CC1	i	i	i	-4.9*	i	i	i	i	i
COc1ccc(-n2c(=S)[nH]c3cc(C(=O)Nc4ccc(C)c(F)c4)ccc3c2=O)c(OC)c1	i	i	i	-5*	i	i	i	i	i
O=C1CC(c2cccc(Oc3ccccc3)c2)NC(=O)N1 (stereo unspecified)	i	i	i	-8.2*	i	i	i	i	i
O=C(Cc1ccc2ccccc2c1)Nc1ccccc1Br	i	i	i	i	i	.	.	.	.
Cc1ccc(C2=CC(c3ccc(C)cc3)n3ncnc3N2)cc1 (stereo unspecified)	i	i	i	i	i	.	.	.	.
CCc1ccccc1NC(=O)N1CCc2ccccc21	i	i	i	i	i	.	.	.	.
CC(=O)Nc1ccc(NC(=O)CSc2ncc(C(=O)Nc3ccc(Cl)cc3)c(=O)n2C)cc1	i	i	i	i	i	.	.	.	.
COc1ccc(CC(=O)N(C)C2CCCCC2)cc1S(=O)(=O)N1CCOCC1	i	i	i	-4.6*	i	i	i	i	i
COC(=O)c1cc(NC(=O)Nc2cccc(Cl)c2)ccc1Cl	i	i	i	-4.7*	i	82%*	i	i	i
Cc1nc2ccccc2c(-c2ccccc2)c1CC(=O)O	i	i	i	i	i	.	.	.	.
COC(=O)c1cc(C#N)c(OC)nc1C	i	i	i	-5.1*	i	i	i	i	i
COc1ccc(-c2csc(NC(=O)c3ccccc3NS(=O)(=O)c3ccc(F)c(F)c3)n2)cc1	i	i	i	-6.5*	i	63%*	i	i	51*
COc1ccc(/C=N/n2cnn(Cc3ccccc3Cl)c2=S)cc1	i	i	i	i	i	.	.	.	.
CC1CCc2[nH]c3ccc(C(=O)N4CCCC(C(F)(F)F)C4)cc3c2C1 (stereo unspecified)	i	i	i	-4.6*	i	i	i	i	i
COc1cc2c(cc1OC)CN(C(=O)c1ccc(OC)c(S(=O)(=O)N3CCOCC3)c1)CC2	i	i	i	-5.1*	i	i	i	i	i
O=C(CC(Nc1ccc(F)cc1)C(=O)O)c1ccccc1 (stereo unspecified)	i	i	i	i	i	.	.	.	.
O=C(CC1NCCNC1=O)NC1Cc2ccccc2C1 (stereo unspecified)	i	i	i	i	i	.	.	.	.
COC(=O)c1ccc2c(=O)sc(N3CCC(C(N)=O)CC3)nc2c1	i	i	i	-7.6*	i	i	i	i	i
O=C(CNC(=O)OCc1ccccc1)Oc1ccc2ccc(=O)oc2c1	i	i	i	i	i	.	.	.	.
Cc1cccc(NC(=O)COC(=O)c2cccs2)c1C	i	i	i	i	i	.	.	.	.
SMILES	RGS4 act	MrgX1 agonist	MrgX1 PAM	MrgX1 antagonist	RGS4 inh	MrgX1 antag conf	HEK293 Ca flux	HEK293 Ca counter	HEK293 Ca cntr2
O=C(NNC(=O)c1ccccc1O)c1ccc(Cl)c(S(=O)(=O)N2CCCCC2)c1	i	i	i	i	i	.	.	.	.
O=C(NC(=S)NCC1CCCO1)c1ccco1 (stereo unspecified)	i	i	i	-25*	i	i	i	i	i
COc1ccc(N=Cc2cc3c(cc2O)OC(N)=C(C#N)C3c2ccccc2)cc1 (stereo unspecified)	i	i	i	-5.9*	i	i	i	i	i
CNc1c(C(=O)O)ccc2c1C(=O)c1ccccc1C2=O	i	i	i	-8.6*	i	i	i	i	i
CCC(Sc1nc2c(cnn2-c2ccccc2)c(=O)[nH]1)C(=O)OC (stereo unspecified)	i	i	i	-5.2*	i	82%*	i	i	i
COc1cc2cc(C(=O)O)[nH]c2c(OC)c1OC	i	i	i	-5.7*	i	i	i	i	i
O=C(Nc1ccc(OCC(F)(F)C(F)F)c(C(F)(F)F)c1)c1ccccc1O	i	i	i	-5.7*	i	i	i	i	i
CCC[C@H](CN[C@@H](CNC)[C@H](C)CC)NCCc1cc(C(F)(F)F)cc(C(F)(F)F)c1	i	i	i	i	i	.	.	.	.

Compound activity from PubChem.
